From PubChem
Only some compounds are listed: those with a hit (about 3.8% of all), similar ones and a draw of the others.
Kir21 inh – inhibitors of mouse Kir2.1 inward-rectifier potassium channel | B-score at 10 µM | P35561 | HEK293-Kir2.1, FluxOR thallium flux fluorescence; hits give low values | AID 1672 | actives 0.85% (n = 310,000);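 active = fluorescence ratio B-score at or below minus 3 SD of library scores, with starting-brightness B-score within 2 SD, cut at about -4.2 in these data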;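 note: channel flux triggered by added potassium and thallium sulfate stimulus; B-score of peak minus minimum fluorescence over baseline after thallium stimulus; more negative B-score means stronger Kir2.1 block with less thallium influx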
hERG protect – compounds protecting human hERG from proarrhythmic drug block. CHO-hERG, FluxOR thallium flux, dofetilide IC70 present. activation (rescue from dofetilide block), less the hit threshold, % at 10 µM. actives 0.51% (n = 310,000);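 active = activation above the mean of controls blocked by dofetilide plus 5 SD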;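 note: thallium influx through hERG after potassium depolarization seen as dye fluorescence rise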
Target sequence (Q12809 whole entry, looked up): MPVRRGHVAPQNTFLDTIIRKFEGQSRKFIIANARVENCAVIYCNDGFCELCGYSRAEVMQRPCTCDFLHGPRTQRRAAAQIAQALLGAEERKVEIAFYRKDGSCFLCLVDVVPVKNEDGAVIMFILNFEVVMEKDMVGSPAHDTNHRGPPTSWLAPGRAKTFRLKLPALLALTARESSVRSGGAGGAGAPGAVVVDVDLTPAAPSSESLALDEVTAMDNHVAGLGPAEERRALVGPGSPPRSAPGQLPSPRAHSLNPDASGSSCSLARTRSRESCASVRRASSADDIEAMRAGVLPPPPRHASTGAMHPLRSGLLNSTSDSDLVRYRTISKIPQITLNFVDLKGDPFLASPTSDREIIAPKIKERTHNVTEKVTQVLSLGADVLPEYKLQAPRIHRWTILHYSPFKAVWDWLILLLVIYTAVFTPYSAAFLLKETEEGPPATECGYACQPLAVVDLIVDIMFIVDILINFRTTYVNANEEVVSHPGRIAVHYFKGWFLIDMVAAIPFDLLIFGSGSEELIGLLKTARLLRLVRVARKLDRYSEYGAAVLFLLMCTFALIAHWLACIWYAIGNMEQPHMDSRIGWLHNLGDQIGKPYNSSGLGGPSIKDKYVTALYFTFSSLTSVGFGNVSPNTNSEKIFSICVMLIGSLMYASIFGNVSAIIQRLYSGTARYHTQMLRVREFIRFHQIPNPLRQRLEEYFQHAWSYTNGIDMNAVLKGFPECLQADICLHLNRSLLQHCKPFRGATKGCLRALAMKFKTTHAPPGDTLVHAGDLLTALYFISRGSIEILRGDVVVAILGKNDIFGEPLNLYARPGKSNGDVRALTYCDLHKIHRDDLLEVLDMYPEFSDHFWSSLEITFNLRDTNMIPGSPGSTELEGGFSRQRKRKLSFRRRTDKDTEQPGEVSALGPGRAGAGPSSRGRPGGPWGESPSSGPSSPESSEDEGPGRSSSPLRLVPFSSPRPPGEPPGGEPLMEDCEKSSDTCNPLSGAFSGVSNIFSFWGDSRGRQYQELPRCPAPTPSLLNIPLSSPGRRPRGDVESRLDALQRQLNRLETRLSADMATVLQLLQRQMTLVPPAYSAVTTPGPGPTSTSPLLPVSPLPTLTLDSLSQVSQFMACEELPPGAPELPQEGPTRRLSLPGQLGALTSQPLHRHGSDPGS
KCNQ1 pot – potentiators or activators of human KCNQ1 potassium channel. P51787. B-score at 10 µM. actives 0.35% (n = 310,000). AID 2648. CHO-K1 KCNQ1, thallium flux FluxOR fluorescence; hits give high values;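 active = fluorescence ratio B-score, a plate-corrected score, at least three library SD, with initial intensity B-score within 5 SD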
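Test system: CHO-K1 cells stably expressing KCNQ1 / Medium: assay buffer / Also added: depolarizing K+/Tl+ stimulus, K2SO4 and Tl2SO4 each 12.5 mM in 5x stock / Incubation: 90 min dye loading and 20 min compound exposure, both at room temperature / Signal: thallium influx via FluxOR fluorescence, kinetic imaging / Evaluation: B score of baseline-normalized fluorescence ratio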
KCNK9 block – blocks the human KCNK9 two-pore domain potassium channel; B-score at 10 µM; Q9NPC2; HEK293 KCNK9, FluxOR thallium flux fluorescence; hits give low values; actives 1.2% (n = 310,000);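 active = ratio B-score over 3 SD below the library mean, with starting fluorescence within 5 SD of its mean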;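 note: negative B-score means less thallium flux so channel inhibition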
KCNQ1 inh – blocks the human KCNQ1 potassium channel; B-score at 10 µM; CHO-K1 KCNQ1, FluxOR thallium flux fluorescence; hits give high values; AID 2642; P51787; actives 1.3% (n = 310,000);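 active = compounds whose thallium flux B-score, printed positive for inhibition, exceeds three library SD while starting fluorescence stays within three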;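 note: channel opened by potassium depolarization with thallium stimulus after 20 min compound exposure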
KCNK3 inh – human KCNK3 channel inhibition, primary screen. O14649. CHO-KCNK3 thallium flux, FluxOR fluorescence; hits give low values. B-score at 10 µM. actives 0.84% (n = 340,000);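 active = B-score under library mean minus 4 SD, starting fluorescence ratio at most library mean plus 5 SD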;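 note: more negative B-score means stronger inhibition of thallium flux through KCNK3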
KCNQ1 inh valid – confirmation of human KCNQ1 potassium channel inhibitors; shares compounds with KCNQ1 inh; KCNQ1 cell line, FluxOR thallium flux fluorescence; inhibition, % at 10 µM; actives 93% (n = 1,600);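 active = primary screen active, with duplicate mean exceeding buffer control mean plus 3 SD of buffer wells, cut at about 28% in these data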;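 note: 0% = buffer control ratio and 100% = XE991 inhibitor control ratio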
CHO KCNQ1 ctr – counter-screen for KCNQ1 inhibitors: effect in parental CHO cells | shares compounds with KCNQ1 inh | parental CHO-K1, FluxOR thallium flux fluorescence ratio; hits give low values; zero means no signal rise above baseline | fluorescence ratio (Tl flux) at 10 µM | actives 21% (n = 1,600);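 active = mean of duplicate thallium-flux fluorescence ratios in parental host cells more than 5 SD below the buffer control mean, cut at about 0.38 in these data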;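 note: ratio is peak minus minimum fluorescence divided by baseline fluorescence; actives read low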
KCNQ2 spec – KCNQ1 inhibitor that also blocks rat KCNQ2 channel | AID 651746 | inhibition, % at 10 µM | KCNQ2 cells, FluxOR thallium flux fluorescence | shares compounds with KCNQ1 inh | actives 71% (n = 1,600);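 active = mean percent inhibition of the KCNQ2 thallium signal more than 5 SD above the buffer-only control wells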;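 note: KCNQ2 expressed in CHO cells; 0% = buffer control wells and 100% = XE-991 inhibitor control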
KCNQ1-KCNE1 inh – human KCNQ1/KCNE1 inhibition in KCNQ1 specificity screen | inhibition, % at 10 µM | KCNQ1/KCNE1 cells, FluxOR thallium flux fluorescence | actives 77% (n = 1,600) | shares compounds with KCNQ1 inh | AID 652147;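 active = mean percent inhibition of duplicate wells above the buffer-only control mean plus 3 SD of those controls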;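 note: 0% = buffer only wells and 100% = XE-991 inhibitor control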
KCNK9 block conf – confirmation of human KCNK9 potassium channel inhibitors. shares compounds with KCNK9 block. HEK293 KCNK9 cells, FluxOR thallium flux fluorescence. inhibition, % at 10 µM. actives 43% (n = 4,900). AID 492992;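 active = thallium signal inhibited by more than 5 SD of the compound-free buffer control wells, on both duplicate plates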;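 note: 0% = assay buffer control wells without compound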
Kir21 sel – tests whether KCNK9 modulators also affect mouse Kir2.1; actives 4% (n = 4,900); shares compounds with KCNK9 block; inhibition, % at 10 µM; Kir2.1 cells, FluxOR thallium flux fluorescence;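 active = thallium signal drop more than 5 SD beyond the mean of the no-compound control wells, seen in both duplicate plates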;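 note: signal is fluorescence rise after thallium addition divided by baseline fluorescence; plate controls were assay buffer only for no effect and full block by chlorpromazine control for full effect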
KCNK9 uninduced – second check of KCNK9 modulator effects in non-induced HEK293 cells; shares compounds with KCNK9 block; FluxOR thallium flux; inhibition, % at 10 µM; actives 40% (n = 4,900); AID 492997;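 active = thallium signal drop beyond 5 SD of the untreated control mean, on both duplicate plates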;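 note: plate controls were buffer only IC0 wells for no effect and SID17386958 at its maximal inhibitory level for full effect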
* marks the source's active call; other numbers are inactive results.

Results for Cc1ccc2c(c1)-c1c(cnn1CC(=O)Nc1ccccc1N1CCN(C)CC1)CO2 ?
Kir21 inh: -2.13; hERG protect: -14.3; KCNQ1 pot: inactive; KCNK9 block: inactive; KCNQ1 inh: inactive; KCNK3 inh: inactive

Results for O=C(CC1SC(=Nc2ccccc2)N(CCCO)C1=O)Nc1ccc(Cl)cc1 (stereo not given) ?
Kir21 inh: 0.48; hERG protect: -25.5; KCNQ1 pot: inactive; KCNK9 block: inactive; KCNQ1 inh: 9*; KCNK3 inh: inactive; KCNQ1 inh valid: 72.0*; CHO KCNQ1 ctr: 0.507; KCNQ2 spec: 78.0%*; KCNQ1-KCNE1 inh: 110.0%*; KCNK9 block conf: inactive; Kir21 sel: inactive; KCNK9 uninduced: inactive

How did Cc1ccccc1CN1CCN(S(=O)(=O)c2ccc(Cl)s2)CC1 do in these assays?
Kir21 inh: 0.03; hERG protect: -14.4; KCNQ1 pot: inactive; KCNK9 block: inactive; KCNQ1 inh: 6*; KCNK3 inh: inactive; KCNQ1 inh valid: 90.0*; CHO KCNQ1 ctr: 0.37*; KCNQ2 spec: 122.3%*; KCNQ1-KCNE1 inh: 118.5%*; KCNK9 block conf: inactive; Kir21 sel: inactive; KCNK9 uninduced: 29.0%*

What do the screens show for `CCCCOC(=O)C(NC(=O)c1ccccc1)=C(C)C`?
Kir21 inh: -0.01; hERG protect: -14.8; KCNQ1 pot: inactive; KCNK9 block: inactive; KCNQ1 inh: inactive; KCNK3 inh: inactive

Results for CC(C)COc1ccc(C(=O)Nc2scc(-c3ccc(Cl)cc3Cl)c2C(N)=O)cc1 ?
Kir21 inh: -0.54; hERG protect: -12.3; KCNQ1 pot: inactive; KCNK9 block: inactive; KCNQ1 inh: inactive; KCNK3 inh: inactive; KCNK9 block conf: inactive; Kir21 sel: inactive; KCNK9 uninduced: inactive

How did O=S(=O)(c1ccc(Cl)s1)N1CCC(Cc2ccccc2)CC1 do in these assays?
Kir21 inh: 0.31; hERG protect: -12.6; KCNQ1 pot: inactive; KCNK9 block: inactive; KCNQ1 inh: 6*; KCNK3 inh: inactive; KCNQ1 inh valid: 71.5*; CHO KCNQ1 ctr: 0.431; KCNQ2 spec: 113.7%*; KCNQ1-KCNE1 inh: 56.0%*; KCNK9 block conf: inactive; Kir21 sel: inactive; KCNK9 uninduced: inactive

What do the screens show for `COc1ccc(N2CCN(c3oc(-c4ccco4)nc3C#N)CC2)cc1`?
Kir21 inh: -1.26; hERG protect: -11.6; KCNQ1 pot: inactive; KCNK9 block: inactive; KCNQ1 inh: inactive; KCNK3 inh: inactive

How did Cc1onc(-c2ccccc2Cl)c1C(=O)NC(=S)NCc1cccnc1 do in these assays?
Kir21 inh: -0.92; hERG protect: -11.9; KCNQ1 pot: inactive; KCNK9 block: inactive; KCNQ1 inh: inactive; KCNK3 inh: inactive; KCNK9 block conf: inactive; Kir21 sel: inactive; KCNK9 uninduced: inactive

How did CC(C)(C)c1nc(SCC(=O)c2ccccc2)c2ccccc2n1 do in these assays?
Kir21 inh: -0.33; hERG protect: -18.7; KCNQ1 pot: inactive; KCNK9 block: -9.04*; KCNQ1 inh: 9*; KCNK3 inh: inactive; KCNQ1 inh valid: 84.5*; CHO KCNQ1 ctr: 0.679; KCNQ2 spec: inactive; KCNQ1-KCNE1 inh: 58.5%*; KCNK9 block conf: 46.5%*; Kir21 sel: 51.0%*; KCNK9 uninduced: 47.0%*

How did CCOC(=O)C1=C(COC(=O)c2cccnc2Cl)NC(=O)NC1C (stereo not given) do in these assays?
Kir21 inh: -1.15; hERG protect: -10.6; KCNQ1 pot: inactive; KCNK9 block: inactive; KCNQ1 inh: inactive; KCNK3 inh: inactive

How did Nc1c(C(=O)N/N=C/c2ccc(F)cc2)oc2nc(-c3ccccc3)cc(-c3ccco3)c12 do in these assays?
Kir21 inh: -1.5; hERG protect: -3.5; KCNQ1 pot: inactive; KCNK9 block: inactive; KCNQ1 inh: inactive; KCNK3 inh: inactive

What do the screens show for `COc1ccc(C2CC(=O)c3cnc(N4CCN(Cc5ccccc5)CC4)nc3C2)cc1` (stereo not given)?
Kir21 inh: -0.58; hERG protect: -6.3; KCNQ1 pot: inactive; KCNK9 block: inactive; KCNQ1 inh: 6*; KCNK3 inh: inactive; KCNQ1 inh valid: 67.5*; CHO KCNQ1 ctr: 0.42; KCNQ2 spec: 102.0%*; KCNQ1-KCNE1 inh: 105.0%*

How did COc1ccc(-c2ocnc2C(=O)N2CCN(C(c3ccccc3)c3ccccc3)CC2)cc1 do in these assays?
Kir21 inh: -0.1; hERG protect: -12.5; KCNQ1 pot: inactive; KCNK9 block: -14.2*; KCNQ1 inh: 8*; KCNK3 inh: inactive; KCNQ1 inh valid: 79.5*; CHO KCNQ1 ctr: 0.424; KCNQ2 spec: 87.7%*; KCNQ1-KCNE1 inh: 94.5%*; KCNK9 block conf: 68.0%*; Kir21 sel: inactive; KCNK9 uninduced: 36.5%*

What do the screens show for `COc1ccccc1N1CCN(C(=O)CSc2nc3ccccc3nc2N2CCCCC2)CC1`?
Kir21 inh: -3.02; hERG protect: -18.4; KCNQ1 pot: inactive; KCNK9 block: inactive; KCNQ1 inh: 6*; KCNK3 inh: inactive; KCNQ1 inh valid: 70.0*; CHO KCNQ1 ctr: 0.521; KCNQ2 spec: inactive; KCNQ1-KCNE1 inh: 99.0%*; KCNK9 block conf: inactive; Kir21 sel: inactive; KCNK9 uninduced: inactive

How did CCOc1cc(/C=C2\C(=O)N(c3cccc(C(F)(F)F)c3)C(=O)c3ccccc32)ccc1O do in these assays?
Kir21 inh: 0.41; hERG protect: -5.4; KCNQ1 pot: inactive; KCNK9 block: inactive; KCNQ1 inh: inactive; KCNK3 inh: inactive
